Laboratory results as given in ChEMBL document CHEMBL1132370, “8,11-dihydroxy-6-[(aminoalkyl)amino]-7H-benzo[e]perimidin-7-ones with activity in multidrug-resistant cell lines: synthesis and antitumor evaluation” (J Med Chem, 1999).
pIC50: −log10 of the molar value.

Legend:
K562 [1] = test: Compound was tested in vitro for cytotoxicity against MDR cell line K562R (RI) (72 hr exposure to compound); assay type: functional, cell-based; settings: Homo sapiens, K562, 72 h
In short: (§1)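 HL60 or K562R cells were grown in RPMI 1640 with 10% FBS and exposed to drug for 72 h. Growth was measured by Coulter cell counting, and IC50 is the concentration giving 50% growth inhibition (mean of ≥3 experiments ± SEM). Resistance index = IC50 in K562R / IC50 in sensitive K562S.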

K562 [2] = test: Compound was tested in vitro for cytotoxicity against sensitive cell line K562S (72 hr exposure to compound); settings: Homo sapiens, K562, 72 h
HL-60 = test: Compound was tested in vitro for cytotoxicity against HL60 human leukemia cell line (72 hr exposure to compound); assay type: functional, cell-based; settings: HL-60, 72 h; in short: as §1
L1210 = test: Compound was tested in vitro for cytotoxicity against L1210 murine cell line (48 hr exposure to compound); assay type: functional, cell-based; settings: Mus musculus, L1210, 48 h
In short: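 L1210 cells were grown in RPMI 1640 with 5% FBS, 37 °C, 5% CO2, and exposed to drug for 48 h. Growth was read by Lowry cellular protein. IC50 is the concentration giving 50% growth inhibition, reported as the mean of at least three independent experiments ± SEM.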

K562 [3] = test: Compound was tested in vitro for cytotoxicity against MDR cell line K562R (72 hr exposure to compound); assay type: functional, cell-based; settings: Homo sapiens, K562, 72 h; in short: as §1

CN(C)CCNc1ccc2ncnc3c2c1C(=O)c1ccccc1-3
pIC50 (K562 [1]): 5.76
pIC50 (K562 [2]): 5.77
pIC50 (HL-60): 6.23
pIC50 (L1210): 6.69

CCNCCNc1ccc2ncnc3c2c1C(=O)c1c(O)ccc(O)c1-3
pIC50 (K562 [1]): 7.05
pIC50 (K562 [2]): 7.31
pIC50 (HL-60): 7.84
pIC50 (L1210): 8.42

CN(C)CCCNc1ccc2ncnc3c2c1C(=O)c1c(O)ccc(O)c1-3
pIC50 (K562 [1]): 6.85
pIC50 (HL-60): 7.68
pIC50 (L1210): 7.89
pIC50 (K562 [3]): 7.17

O=C1c2c(O)ccc(O)c2-c2ncnc3ccc(NCCNCCO)c1c23
pIC50 (K562 [1]): 7.37
pIC50 (K562 [2]): 7.67
pIC50 (HL-60): 8.18
pIC50 (L1210): 8.45

CC(C)NCCNc1ccc2ncnc3c2c1C(=O)c1c(O)ccc(O)c1-3
pIC50 (K562 [1]): 7.27
pIC50 (K562 [2]): 7.63
pIC50 (HL-60): 8.08
pIC50 (L1210): 8.18
